Results as given in PubChem BioAssay AID434971 (Sanford-Burnham Center for Chemical Genomics, 2010).
Hit rate of the full screen: of about 11,000 compounds, about 510 (4.6%) were called active.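 The calls were made as follows: active = inhibition of at least 40% at 10 µM in either of the two replicates; inactive = the rest.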 The full list was thinned out, with actives kept by preference.

System: intestinal alkaline phosphatase [Mus musculus]
Experiment: inhibitors of mouse IAP, confirmation, biochemical, luminescence, single concentration (AID 434971);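 also: plate controls were DMSO wells with enzyme for no effect and buffer wells lacking enzyme for full effect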
Conditions: purified mouse IAP, CDP-Star luminescence, 30 min; at 10 µM; stronger effect = higher value
Outline: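 Reagent: CDP-Star. System: mouse IAP enzyme. Incubation: 30 min, room temperature. Dosing: test compound delivered in DMSO. Signal: luminescence. Medium: DEA buffer, ZnCl2, MgCl2. Benchmarks: enzyme-free wells as negative control.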

inhibition, inactive:
OCCCN1c2ccccc2Nc2nnc(-c3ccccc3)cc21 -208%
COc1ccc(NC(=O)NC2CC3CCCC(C2)N3Cc2ccccc2)cc1 (stereo not given) -171%
Cc1cc(NC(=O)Nc2ccc(Cl)cc2)n(-c2ccccc2)n1 -107%
Cc1ccc(C)c(CN2CCC(CNC(=O)Nc3ccc(C)c(F)c3)CC2)c1 -116%
O=C(Nc1cccc(-c2cccc(Cl)c2)c1)C1CCN(C2CCC2)CC1 -294%
COC(=O)c1ccc(NC(=O)Nc2ccc(C)cc2)cc1 -115%
O=C(Nc1cccc(F)c1)NC1CCCCCCC1 -142%
c1ccc(-c2cc3c(NCC4COc5ccccc5O4)ncnc3s2)cc1 (stereo not given) -97.1%
COc1ccc(CN2CCC(n3nccc3NC(=O)CCCc3ccccc3)CC2)cc1C -140%
C#CCOCCOCCOCCNc1nc(N2CCN(C(=O)CCCCCCCCCCNC(=O)Cn3cc(CCCCCN)nn3)CC2)nc(N2CCN(C(=O)CCCCCCCCCCNC(=O)[C@H](CO)n3cc(CCCSC)nn3)CC2)n1 -153%
CCn1cc(CN2CCC(C(=O)Nc3cccc(-c4cccc(Cl)c4)c3)CC2)cn1 -329%
CCn1cc(CN2CCC(C(=O)Nc3cccc(-c4cccc(Cl)c4)c3)CC2)c(C)n1 -396%
Cc1cc(C)cc(NC(=O)NC2CCCCCCC2)c1 -237%
CC(C)S(=O)(=O)c1csc(NC(=O)Nc2ccc(Cl)cc2)c1Cl -116%
Cc1cccc(CN2CCC(CNC(=O)Nc3ccc(F)c(Cl)c3)CC2)c1 -115%
CCc1ccc(NC(=O)NC(C)c2ccc3c(c2)OCO3)cc1 (stereo not given) -166%

inhibition, active:
Oc1cc(O)c2c(c1)OC(c1ccc(O)c(O)c1)C(O)C2 (stereo not given) 84.5%
O=[N+]([O-])c1cc(Cl)cc(/C=N/NC(=S)Nc2cc(S(=O)(=O)N3CCOCC3)ccc2Cl)c1O 40.3%
COc1cc(/C=N\Nc2nc(-c3cccs3)c(NC(C)=O)s2)ccc1O 47%
CCN(c1ccccc1)S(=O)(=O)c1ccc2[nH]c(=O)[nH]c2c1 73.4%
O=C(CCCN1C(=O)/C(=C/c2ccco2)SC1=S)Nc1ccccc1 49.1%
Oc1ccc(CNc2ccccc2O)cc1 41.2%
COc1cccc(/C=N\NC(=O)C2=NNC(=O)C2C)c1O (stereo not given) 60.2%
COc1ccccc1-n1c(-c2cc(-c3ccco3)[nH]n2)n[nH]c1=S 68.7%
O=c1ccc2c(-c3ccccc3S(=O)(=O)O)c3ccc(O)c(O)c3oc-2c1O 79.7%
Nc1ccc2nc3c(=O)[nH]c(=S)[nH]c3nc2c1 78.3%
Cc1ccc(Cc2cnc(N)s2)o1 58.5%
COc1cc(C(=O)Nn2c(O)c(C3=c4ccccc4=NC3=O)sc2=S)ccc1O 93.1%
O=C(CCCN1C(=O)/C(=C\c2ccco2)SC1=S)Nc1cccc2ccccc12 49.1%
O=c1[nH]c(=S)[nH]c2[nH]c(=S)[nH]c12 81.9%
O=C(Nc1nc(-c2ccco2)c(-c2ccco2)s1)c1ccco1 74.3%
NS(=O)(=O)c1ccc(-c2ccc(/C=C3\SC(=O)NC3=O)o2)cc1 68.1%
Clc1ccccc1CSc1nnc(-c2ccco2)c(-c2ccco2)n1 71.8%
c1ccc(CSc2nnc(-c3ccco3)c(-c3ccco3)n2)cc1 69%
COc1ccc(OC)c(Nc2nc(-c3ccc(O)c(O)c3)cs2)c1 74.3%
